Published values from different studies.
PDE4D: 3',5'-cyclic-AMP phosphodiesterase 4D (PDE4D, Homo sapiens, UniProt Q08499)
CDK7 with cyclin H: Cyclin-dependent kinase 7, with cyclin H (CDK7, Homo sapiens, UniProt P50613)
HTR1B: 5-hydroxytryptamine receptor 1B (HTR1B, Homo sapiens, UniProt P28222)
F2: Prothrombin (F2, Homo sapiens, UniProt P00734)

With `O=C(Nc1cccnn1)N1CCN([C@@H]2CCOc3cc(C(F)(F)F)ccc32)CC1` the inhibition was 1% (PDE4D; enzyme activity, inhibitor; 20 µM).
`O=C(/C=C/c1ccc(O)cc1)c1ccc(O)cc1O` has an inhibition of -6.18% (PDE4D; enzyme activity, inhibitor, radiometric; 5 µM).
With `COc1cc2c(cc1OC)[C@@]13CCN4CC5=CCO[C@H]6CC(=O)N2[C@H]1[C@H]6[C@H]5C[C@H]43` the inhibition was 28.4% (CDK7 with cyclin H; enzyme activity, inhibitor, ADP detection; 10 µM).
The inhibition of `Cc1cc(O)c2c(c1)C(=O)c1cc(O)cc(O)c1C2=O` is reported as 45.4% (PDE4D; enzyme activity, inhibitor, radiometric; 50 µM).
`COc1cc(CNC(=O)CCCC/C=C/C(C)C)ccc1O` gave an inhibition of 31.4% (CDK7 with cyclin H; enzyme activity, inhibitor, ADP detection; 10 µM).
With `Cn1cc(-c2cccc(N3CCc4c(sc5c4CC(C)(C)C5)C3=O)c2CO)cc(Nc2ccncn2)c1=O` the inhibition was -1% (Protein kinase C gamma type (PRKCG, Homo sapiens, UniProt P05129); enzyme activity, inhibitor; 1 µM).
For `C=CCc1ccc(O)c(-c2cc(CC=C)ccc2O)c1`, the inhibition was 42.7% (PDE4D; enzyme activity, inhibitor, radiometric; 50 µM).
With `Clc1ccc2c(C3CCN(CCc4c[nH]c5ccccc45)CC3)c[nH]c2c1` the inhibition was 100% (HTR1B; ligand displacement, radioligand; 10 µM).
With `O=C(O)CC(O)(CC(=O)O)C(=O)O` the inhibition was 99.2% (PDE4D; enzyme activity, inhibitor, radiometric; 50 µM).
With `C[C@@H]1CC[C@@]2(NC1)O[C@H]1C[C@H]3[C@@H]4CC=C5C[C@@H](O)CC[C@]5(C)[C@H]4CC[C@]3(C)[C@H]1[C@@H]2C` the inhibition was 22.4% (CDK7 with cyclin H; enzyme activity, inhibitor, ADP detection; 10 µM).
`O=C1C[C@@H](c2ccc(O[C@@H]3O[C@H](CO)[C@@H](O)[C@H](O)[C@H]3O)cc2)Oc2cc(O)ccc21` has an inhibition of 14% (PDE4D; enzyme activity, inhibitor, radiometric; 50 µM).
With `N=C(N)Nc1ccc(C(=O)Nc2ccc3c(c2)B(O)OC3)cc1` the inhibition was 10.7% (F2; enzyme activity, inhibitor; 50 µM).
The inhibition of `O=c1c(O)c(-c2ccc(O)c(O)c2)oc2cc(O)cc(O)c12` is reported as 75.2% (PDE4D; enzyme activity, inhibitor, radiometric; 5 µM).
For `COc1cc(Nc2ncc(F)c(Nc3ccc4c(n3)NC(=O)C(C)(C)O4)n2)cc(OC)c1OC`, the inhibition was 19% (Mitogen-activated protein kinase 7 (MAPK7, Homo sapiens, UniProt Q13164); binding, competition with immobilised ligand; 10 µM).
`COc1cc(O)ccc1/C=C/C(=O)c1ccc(O)cc1` gave an inhibition of 62.8% (PDE4D; enzyme activity, inhibitor, radiometric; 50 µM).
The inhibition of `CC[C@@]1(O)C(=O)OCc2c1cc1n(c2=O)Cc2cc3ccccc3nc2-1` is reported as 20.7% (CDK7 with cyclin H; enzyme activity, inhibitor, ADP detection; 10 µM).
The inhibition of `CC(C)=CCc1cc(-c2coc3cc(O)cc(O)c3c2=O)cc(O)c1O` is reported as 84.6% (PDE4D; enzyme activity, inhibitor, radiometric; 5 µM).
`CN(C)C(=O)COC(=O)Cc1ccc(OC(=O)c2ccc(NC(=N)N)cc2)cc1` has an inhibition of 99.1% (F2; enzyme activity, inhibitor; 50 µM).
`COc1cc2c3c(c1OC)-c1cc4c(cc1CC3N(C)CC2)OCO4` (racemic) gave an inhibition of 100% (HTR1B; ligand displacement, radioligand; 10 µM).
With `C[C@H](C(=O)N[C@H]1COc2ccccc2[C@@H]1S(C)(=O)=O)c1ccc(F)cc1` the inhibition was -6% (Phospholipase A2, major isoenzyme (PLA2G1B, Sus scrofa, UniProt P00592); cell-free assay, inhibitor; 10 µM).
The inhibition of `COc1ccc(CC2NCCc3cc(OC)c(OC)cc32)cc1OC` (stereo not drawn) is reported as 22.5% (CDK7 with cyclin H; enzyme activity, inhibitor, ADP detection; 10 µM).
With `CCOC(=O)C1=C(C)NC(c2ccccc2)=C(C(=O)OCc2ccccc2)C1C#Cc1ccccc1` (stereo not drawn) the inhibition was 0% (Adenosine receptor A2a (Adora2a, Mus musculus, UniProt Q60613); ligand displacement, radioligand; 10 µM, cell membranes).
`C[C@@H]1CCO[C@H]2Cn3cc(C(=O)NCc4ccc(F)cc4F)c(=O)c(O)c3C(=O)N12` gave an inhibition of over 50% (Gag-Pol polyprotein, integrase (gag-pol, Human immunodeficiency virus type 1 group M subtype B, UniProt P04585); enzyme activity, inhibitor; 50 nM).
`COc1c(-c2ccc3c(c2)OCO3)oc2c(ccc3occc32)c1=O` gave an inhibition of 30.4% (CDK7 with cyclin H; enzyme activity, inhibitor, ADP detection; 10 µM).
The inhibition of `c1ccc(C(NCCNC(c2ccccc2)c2ccccc2)c2ccccc2)cc1` is reported as -2% (3-hydroxy-3-methylglutaryl-coenzyme A reductase (HMGCR, Homo sapiens, UniProt P04035); enzyme activity, inhibitor; 10 µM).
For `C=C[C@H]1C[N@@]2CC[C@H]1C[C@@H]2[C@@H](O)c1ccnc2ccccc12`, the inhibition was 12.9% (CDK7 with cyclin H; enzyme activity, inhibitor, ADP detection; 10 µM).
`C#Cc1n[nH]c2c(-c3cn(C(C)c4ccccn4)c(=O)[nH]c3=O)cc(F)cc12` (stereo not drawn) gave an inhibition of -7.5% (Tyrosine-protein kinase SYK (SYK, Homo sapiens, UniProt P43405); enzyme activity, inhibitor; 1 µM).
